Source: ChEMBL document CHEMBL5032506, “Identification of Transthyretin Tetramer Kinetic Stabilizers That Are Capable of Inhibiting the Retinol-Dependent Retinol Binding Protein 4-Transthyretin Interaction: Potential Novel Therapeutics for Macular Degeneration, Transthyretin Amyloidosis, and Their Common Age-Related Comorbidities” (J Med Chem, 2021)
Activity calls are given as the source filed them. The calls are words filed in the database; no cut-off is given here.

Legend:
[1] = target: T1, Transthyretin (Homo sapiens, UniProt P02766); assay: Binding affinity to human plasma TTR tetramer assessed as displacement of diclofenac-coupled FITC by fluorescence polarization assay; assay type: cell-free
[2] = Disruption of retional-induced bacterially expressed MBP-tagged RBP4-TTR (unknown origin) protein-protein interaction measured by d2 dye based HTFR assay; parameters: species or system Homo sapiens
[3] = tested on: Mus musculus; assay: Effect of TTR level in po dosed mouse serum; assay type: functional, organism-based
[4] = tested on: Mus musculus; assay: Reduction in serum RBP4 level in mouse measured at 25 mg/kg, po after 2 hrs
[5] = target: T1, Transthyretin; assay: Stabilization of human plasma TTR assessed as inhibition of formation of high molecular weight forms of TTR with acetate buffer at pH 4 by measured at 50 uM after 72 hrs by acid-induced aggregation assay; assay type: cell-free
[6] = target: T1, Transthyretin; assay: Stabilization of human plasma TTR assessed as supression of low pH mediated TTR aggregate formation at 50 uM using pH 4 buffer; assay type: cell-free
[7] = tested on: Mus musculus; assay: Reduction in serum RBP4 level in mouse measured at 25 mg/kg, po after 1 hr
[8] = target: T1, Transthyretin; assay: Stabilization of human plasma TTR assessed as supression of low pH mediated TTR aggregate formation at 50 uM using pH 4.0 buffer
[9] = target: T1, Transthyretin; assay: Stabilization of human plasma TTR assessed as increase in dimer band intensity at 50 uM measured after 72 hrs by Western blotting analysis; assay type: cell-free
[10] = tested on: Mus musculus; assay: Reduction in serum RBP4 level in mouse measured at 25 mg/kg, po after 6 hrs; assay type: functional
Method in brief: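 Balb/c mice given a single oral dose, 25 mg/kg, in 0.9% NaCl/2% Tween 80, with a vehicle group. […] Three to eight mice per group; mean ± SD.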

[11] = target: Cytochrome P450 2C19 (Homo sapiens, UniProt P33261); assay: (§1) Inhibition of CYP2C19 (unknown origin) at 10 uM relative to control; assay type: ADME; details: 10 µM
[12] = target: Retinol-binding protein 4 (Homo sapiens, UniProt P02753); assay: Displacement of [3H]-all trans retinol from human urine biotinylated RBP4 incubated for 16 hrs measured by Scintillation Proximity Assay
[13] = target: Cytochrome P450 3A4 (Homo sapiens, UniProt P08684); assay: (§2) Inhibition of CYP3A4 (unknown origin) at 10 uM relative to control; assay type: ADME; details: 10 µM
[14] = Solubility of the compound at pH 7.4 in PBS; assay type: physicochemical
Method in brief: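 Kinetic solubility in PBS, pH 7.4. Values above 200 μM are capped at the top assay concentration, 200 μM.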

[15] = target: CYP2C9 (Homo sapiens, UniProt P11712); assay: Inhibition of CYP2C9 (unknown origin) at 10 uM relative to control; assay type: ADME
[16] = Plasma protein binding in rat; assay type: ADME, cell-free
[17] = target: CYP2D6 (Homo sapiens, UniProt P10635); assay: Inhibition of CYP2D6 (unknown origin) at 10 uM relative to control; assay type: ADME
[18] = Plasma protein binding in human; assay type: ADME, cell-free
[19] = Microsomal stability in human liver microsomes assessed as intrinsic clearance; assay type: ADME, Microsome
[20] = target: CYP2C19 (Homo sapiens, UniProt P33261); assay: as §1; assay type: ADME
[21] = Microsomal stability in human liver microsomes assessed as parent compound remaining measured after 30 min; assay type: ADME, Microsome; details: 0.5 h
[22] = Cmax in male CD-1 mouse at 5 mg/kg, po; assay type: ADME, organism-based; parameters: route oral, dose 5 mg/kg; details: in vivo
Method in brief: (§3)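 Groups of three drug-naive adult male CD-1 mice; IV dose 2 mg/kg in 3% dimethylacetamide/45% PEG300/12% ethanol/40% sterile water; PO dose 5 mg/kg in 2% Tween 80 in 0.9% saline. Compound measured in blood; AUC_last to last quantifiable time point, AUC_INF extrapolated to infinity; Cmax is maximum observed blood concentration. Mean (SD).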

[23] = Microsomal stability in mouse liver microsomes assessed as parent compound remaining measured after 30 min; assay type: ADME, Microsome; details: 0.5 h
[24] = target: CYP3A4 (Homo sapiens, UniProt P08684); assay: as §2; assay type: ADME
[25] = target: Voltage-gated inwardly rectifying potassium channel KCNH2 (Homo sapiens, UniProt Q12809); assay: Inhibition of human ERG
[26] = target: T2, Peroxisome proliferator-activated receptor gamma (Homo sapiens, UniProt P37231); assay: Activity at PPARgamma (unknown origin)
T2 sequence (P37231 whole entry): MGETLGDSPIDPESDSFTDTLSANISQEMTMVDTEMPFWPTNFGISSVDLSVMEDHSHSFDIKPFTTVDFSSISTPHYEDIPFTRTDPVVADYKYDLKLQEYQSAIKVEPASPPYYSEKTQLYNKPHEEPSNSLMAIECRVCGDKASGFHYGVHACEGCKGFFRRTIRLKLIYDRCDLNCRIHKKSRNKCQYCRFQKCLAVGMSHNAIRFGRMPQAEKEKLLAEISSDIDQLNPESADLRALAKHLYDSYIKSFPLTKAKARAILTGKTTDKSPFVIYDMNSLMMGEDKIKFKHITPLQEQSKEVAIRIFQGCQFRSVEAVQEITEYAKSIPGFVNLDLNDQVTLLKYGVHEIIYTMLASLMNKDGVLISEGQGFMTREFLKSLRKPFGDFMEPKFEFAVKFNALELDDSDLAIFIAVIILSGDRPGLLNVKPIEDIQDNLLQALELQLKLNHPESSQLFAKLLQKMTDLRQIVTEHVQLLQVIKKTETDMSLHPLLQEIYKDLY

[27] = Volume of distribution at steady state in male CD-1 mouse at 2 mg/kg, iv; assay type: ADME, organism-based; details: in vivo, read-out: Vdss
Method in brief: (§4)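 Adult male CD-1 mice, drug naïve, three per group; single 2 mg/kg IV bolus in 3% dimethylacetamide/45% PEG300/12% ethanol/40% sterile water. Compound measured in blood over time. CL is total body clearance, t1/2 is the terminal elimination phase half-life, Vss is volume of distribution at steady state. Reported as mean (SD).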

[28] = Clearance in male CD-1 mouse at 2 mg/kg, iv; assay type: ADME, organism-based; details: in vivo; method in brief: as §4
[29] = in vivo; details: male, CD-1, mouse, iv, 2 mg/kg
[30] = Half life in male CD-1 mouse at 5mg/kg, po; assay type: ADME, organism-based; details: in vivo
Method in brief: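 Adult male CD-1 mice, drug naïve, three per group; single 5 mg/kg oral dose in 2% Tween 80 in 0.9% saline. Blood compound levels followed over time; apparent terminal-phase half-life reported as mean (SD).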

[31] = tested on: Mus musculus; assay: Reduction in serum RBP4 level in mouse measured at 25 mg/kg, po administered as single dose measured after 2 hrs; assay type: functional
[32] = AUC (infinity) in male CD-1 mouse at 5 mg/kg, po; assay type: ADME, organism-based; parameters: time infinity, route oral, dose 5 mg/kg; details: in vivo; method in brief: as §3
[33] = AUClast in male CD-1 mouse at 5 mg/kg, po; assay type: ADME, organism-based; parameters: time 0 - last, route oral, dose 5 mg/kg; details: in vivo; method in brief: as §3
[34] = Half life in male CD-1 mouse at 2 mg/kg, iv; assay type: ADME, organism-based; details: in vivo; method in brief: as §4
[35] = AUClast in male CD-1 mouse at 2 mg/kg, iv; assay type: ADME, organism-based; parameters: route intravenous, time 0 - last, dose 2 mg/kg; details: in vivo; method in brief: as §3
[36] = AUC in male CD-1 mouse at 2 mg/kg, iv; assay type: ADME, organism-based; parameters: dose 2 mg/kg; details: in vivo; method in brief: as §3
[37] = Microsomal stability in rat liver microsomes assessed as parent compound remaining measured after 30 min; assay type: ADME, Microsome; details: 0.5 h

Chain of Cytochrome P450 3A4 (P08684 whole entry): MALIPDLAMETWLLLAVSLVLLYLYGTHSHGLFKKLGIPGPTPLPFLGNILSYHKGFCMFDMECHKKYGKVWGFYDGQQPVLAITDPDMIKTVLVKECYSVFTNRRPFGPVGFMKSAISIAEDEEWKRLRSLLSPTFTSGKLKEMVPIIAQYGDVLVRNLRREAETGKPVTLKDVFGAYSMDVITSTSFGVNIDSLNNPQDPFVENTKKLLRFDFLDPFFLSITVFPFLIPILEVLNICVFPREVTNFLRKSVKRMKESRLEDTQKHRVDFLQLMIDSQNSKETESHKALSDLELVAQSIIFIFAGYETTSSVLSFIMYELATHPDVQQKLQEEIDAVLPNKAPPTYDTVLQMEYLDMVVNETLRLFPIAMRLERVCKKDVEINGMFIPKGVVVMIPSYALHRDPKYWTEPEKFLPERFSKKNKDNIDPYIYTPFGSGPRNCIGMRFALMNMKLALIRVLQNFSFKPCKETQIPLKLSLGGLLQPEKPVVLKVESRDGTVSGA
Chain of CYP2D6 (P10635 whole entry): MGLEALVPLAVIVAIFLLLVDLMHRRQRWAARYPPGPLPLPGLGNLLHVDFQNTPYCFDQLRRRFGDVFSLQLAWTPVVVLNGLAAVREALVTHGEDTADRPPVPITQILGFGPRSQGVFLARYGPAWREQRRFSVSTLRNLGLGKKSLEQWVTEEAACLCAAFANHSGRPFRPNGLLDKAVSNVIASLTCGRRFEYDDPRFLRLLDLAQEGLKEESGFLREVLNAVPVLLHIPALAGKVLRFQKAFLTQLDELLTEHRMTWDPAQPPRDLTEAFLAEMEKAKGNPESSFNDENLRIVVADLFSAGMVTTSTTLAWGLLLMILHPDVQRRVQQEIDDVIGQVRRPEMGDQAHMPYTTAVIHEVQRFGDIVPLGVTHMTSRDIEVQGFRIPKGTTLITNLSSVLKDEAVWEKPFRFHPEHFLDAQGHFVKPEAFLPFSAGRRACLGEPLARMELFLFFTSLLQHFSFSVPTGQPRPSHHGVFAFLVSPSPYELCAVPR
Chain of CYP2C19 (P33261 whole entry): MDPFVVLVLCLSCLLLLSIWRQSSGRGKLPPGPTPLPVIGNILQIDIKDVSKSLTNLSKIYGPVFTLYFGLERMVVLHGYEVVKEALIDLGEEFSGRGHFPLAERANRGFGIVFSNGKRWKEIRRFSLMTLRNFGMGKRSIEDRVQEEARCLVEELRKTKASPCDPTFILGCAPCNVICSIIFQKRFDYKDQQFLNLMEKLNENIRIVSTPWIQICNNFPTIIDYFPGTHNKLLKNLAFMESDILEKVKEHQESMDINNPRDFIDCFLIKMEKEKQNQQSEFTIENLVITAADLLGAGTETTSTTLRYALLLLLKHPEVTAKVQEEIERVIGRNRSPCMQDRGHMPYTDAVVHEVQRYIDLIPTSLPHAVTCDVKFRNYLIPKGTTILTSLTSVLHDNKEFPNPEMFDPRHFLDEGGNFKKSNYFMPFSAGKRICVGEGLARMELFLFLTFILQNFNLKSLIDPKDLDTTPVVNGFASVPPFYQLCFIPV
Chain of CYP2C9 (P11712 whole entry): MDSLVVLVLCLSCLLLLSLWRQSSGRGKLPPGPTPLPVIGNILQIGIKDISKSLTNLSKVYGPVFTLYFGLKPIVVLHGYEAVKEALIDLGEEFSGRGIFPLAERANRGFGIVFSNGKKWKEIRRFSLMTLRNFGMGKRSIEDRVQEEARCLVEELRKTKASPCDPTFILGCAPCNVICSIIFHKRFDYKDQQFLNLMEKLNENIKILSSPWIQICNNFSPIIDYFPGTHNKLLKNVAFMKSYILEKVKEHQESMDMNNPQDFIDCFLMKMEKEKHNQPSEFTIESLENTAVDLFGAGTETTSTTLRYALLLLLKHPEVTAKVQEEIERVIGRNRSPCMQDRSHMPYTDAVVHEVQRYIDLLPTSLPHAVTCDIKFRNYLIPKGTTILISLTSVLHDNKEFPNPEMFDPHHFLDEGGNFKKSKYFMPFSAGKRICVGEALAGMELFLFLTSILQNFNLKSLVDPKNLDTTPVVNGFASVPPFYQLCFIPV
Chain of CYP3A4 (P08684 whole entry): as the sequence (P08684 whole entry) above
Chain of Cytochrome P450 2C19 (P33261 whole entry): as the sequence (P33261 whole entry) above
Chain of Voltage-gated inwardly rectifying potassium channel KCNH2 (Q12809 whole entry): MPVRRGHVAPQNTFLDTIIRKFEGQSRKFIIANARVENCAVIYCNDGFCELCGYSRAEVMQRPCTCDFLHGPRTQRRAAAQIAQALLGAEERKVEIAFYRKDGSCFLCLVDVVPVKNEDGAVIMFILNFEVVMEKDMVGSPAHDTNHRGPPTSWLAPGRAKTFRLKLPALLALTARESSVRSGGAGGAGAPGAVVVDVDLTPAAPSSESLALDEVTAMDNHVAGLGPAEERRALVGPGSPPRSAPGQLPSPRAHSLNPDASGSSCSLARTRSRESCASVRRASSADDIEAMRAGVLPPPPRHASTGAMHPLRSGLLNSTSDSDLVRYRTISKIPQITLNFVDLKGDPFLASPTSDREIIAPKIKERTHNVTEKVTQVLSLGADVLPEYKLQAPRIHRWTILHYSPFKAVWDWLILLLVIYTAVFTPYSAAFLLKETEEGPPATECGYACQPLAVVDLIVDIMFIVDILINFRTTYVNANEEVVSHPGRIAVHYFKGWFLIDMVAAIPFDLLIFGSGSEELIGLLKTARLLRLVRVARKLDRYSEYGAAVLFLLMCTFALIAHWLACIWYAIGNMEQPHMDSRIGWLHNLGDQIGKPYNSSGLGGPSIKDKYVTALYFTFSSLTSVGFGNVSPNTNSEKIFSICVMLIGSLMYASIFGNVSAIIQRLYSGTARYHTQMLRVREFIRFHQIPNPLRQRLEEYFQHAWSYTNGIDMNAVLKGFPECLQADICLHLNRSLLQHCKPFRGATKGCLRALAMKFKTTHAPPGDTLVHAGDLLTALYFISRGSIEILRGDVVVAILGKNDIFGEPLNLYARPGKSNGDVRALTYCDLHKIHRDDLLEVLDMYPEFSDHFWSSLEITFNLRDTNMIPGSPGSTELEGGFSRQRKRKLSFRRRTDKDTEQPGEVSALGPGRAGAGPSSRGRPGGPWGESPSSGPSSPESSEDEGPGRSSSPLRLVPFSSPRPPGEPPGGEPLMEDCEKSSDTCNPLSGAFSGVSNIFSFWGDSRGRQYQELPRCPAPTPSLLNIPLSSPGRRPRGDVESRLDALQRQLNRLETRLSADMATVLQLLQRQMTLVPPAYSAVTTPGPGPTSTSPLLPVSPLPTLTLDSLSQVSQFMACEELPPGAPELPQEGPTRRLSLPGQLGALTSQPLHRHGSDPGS

Cc1n[nH]c(C)c1N1CCN(c2cc(C(=O)O)ccc2I)CC1
IC50 [1]: 190 nM
IC50 [2]: 2650 nM

Cc1n[nH]c(C)c1N1CCN(c2cc(C(=O)O)ccc2F)CC1 [listing 1 of 3 here]
Activity [3]: inactive
inhibition [4]: Active
Activity [5]: Active
Activity [6]: Active
inhibition [7]: Active
Activity [8]: Active
Activity [9]: Active

Cc1n[nH]c(C)c1N1CCN(c2cc(C(=O)O)ccc2F)CC1 [listing 2 of 3 here]
inhibition in vivo at 25 mg/kg [10]: 81%

Cc1n[nH]c(C)c1N1CCN(c2cc(C(=O)O)ccc2Cl)CC1
inhibition (INH) [11]: 1.85%
IC50 [12]: > 3 µM
inhibition (INH) [13]: 19.5%
solubility kinetic [14]: ≥ 200 µM
inhibition at 10 µM [15]: 25.2%
PPB [16]: 89%
inhibition at 10 µM [17]: 10%

Cc1n[nH]c(C)c1N1CCN(c2cc(C(=O)O)ccc2C(F)(F)F)CC1
inhibition (INH) [11]: 2.3%
IC50 [12]: > 3 µM
inhibition (INH) [13]: 14.8%
solubility kinetic [14]: ≥ 200 µM
inhibition at 10 µM [15]: 17.1%
PPB [18]: 86%
inhibition at 10 µM [17]: 5.9%

Cc1n[nH]c(C)c1N1CCN(c2ccc(F)c(C(=O)O)c2)CC1
IC50 [12]: > 3 µM

O=C(O)c1ccc2nc(-c3cc(Cl)cc(Cl)c3)oc2c1
IC50 [12]: > 30 µM
Activity [5]: Active
Activity [9]: Active

Cc1n[nH]c(C)c1N1CCN(c2cc(F)cc(C(=O)O)c2)CC1
IC50 [12]: > 3 µM

Cc1n[nH]c(C)c1N1CC2(CN(c3cc(C(=O)O)ccc3F)C2)C1
IC50 [1]: > 30000 nM
IC50 [12]: > 3 µM

Cc1noc(C)c1N1CCN(c2cc(C(=O)O)ccc2F)CC1
IC50 [12]: > 3 µM

Cc1n[nH]c(C)c1N1CCN(c2cc(-c3nn[nH]n3)ccc2F)CC1
CLH [19]: 0.0184 mL/min/mg
inhibition at 10 µM [20]: -4.8%
IC50 [12]: > 3 µM
inhibition (INH) [13]: 18.9%
solubility kinetic [14]: ≥ 200 µM
Stability [21]: 71.4%
inhibition at 10 µM [15]: 26.3%
PPB [16]: 94%
inhibition at 10 µM [17]: 0.8%

Cc1n[nH]c(C)c1N1CCN(c2cc(C(=O)O)ccc2F)CC1 [listing 3 of 3 here]
Cmax [22]: 1560 ng/mL
Stability [23]: 102%
IC50 [12]: > 3 µM
inhibition at 10 µM [24]: -2.2%
IC50 [25]: > 30 µM
EC50 [26]: > 30 µM
Vd [27]: 2.18 L/kg
clearance [28]: 5.9 mL/min/kg
inhibition at 10 µM [15]: 10.4%
PPB [18]: 83%
C0 [29]: 1620 ng/mL
half-life [30]: 323 min
inhibition in vivo at 25 mg/kg [31]: 66%
AUC(0-inf) [32]: 16100 ng·h/mL
AUC(0-t) [33]: 16000 ng·h/mL
half-life [34]: 305 min
inhibition at 10 µM [17]: 8.1%
AUC(0-t) [35]: 6210 ng·h/mL
AUC [36]: 6240 ng·h/mL

Cc1ccc(C(=O)O)cc1N1CCN(c2c(C)n[nH]c2C)CC1
inhibition at 10 µM [20]: 0.06%
IC50 [12]: > 3 µM
inhibition at 10 µM [24]: -5.2%
solubility kinetic [14]: ≥ 200 µM
inhibition at 10 µM [15]: 56.2%
inhibition at 10 µM [17]: 7.34%

Cc1n[nH]c(C)c1CCCOc1cc(C(=O)O)ccc1F [ACORAMIDIS]
IC50 [12]: > 30 µM

Cc1n[nH]c(C)c1N1CCN(c2cccc(C(=O)O)c2F)CC1
IC50 [12]: > 3 µM

Cc1cc(F)c(N2CCN(c3c(C)n[nH]c3C)CC2)cc1C(=O)O
inhibition at 10 µM [20]: -3%
IC50 [12]: > 3 µM
inhibition (INH) [13]: 31.7%
solubility kinetic [14]: ≥ 200 µM
inhibition at 10 µM [15]: 1.1%
PPB [18]: 87%
PPB [16]: 93%
inhibition at 10 µM [17]: 9.2%
Stability [37]: 105%

Cc1n[nH]c(C)c1N1CCC2(CCN(c3cc(C(=O)O)ccc3F)C2)C1 (racemic)
IC50 [1]: 1080 nM
IC50 [12]: > 3 µM

O=C(O)c1ccc(F)c(N2CCN(c3nn[nH]n3)CC2)c1
IC50 [1]: > 30000 nM
IC50 [12]: > 3 µM

O=C(O)c1ccc(F)c(N2CCN(c3ccccc3C(F)(F)F)CC2)c1
IC50 [1]: 1700 nM
IC50 [12]: > 3 µM

Cc1n[nH]c(C)c1N1CCN(c2cc(C(N)=O)ccc2F)CC1
IC50 [12]: > 3 µM

Cc1n[nH]c(C)c1N1C[C@H]2CN(c3cc(C(=O)O)ccc3F)C[C@H]2C1
IC50 [1]: 2820 nM
IC50 [12]: > 3 µM

Cc1n[nH]c(C)c1N1CCN(c2cccc(C(=O)O)c2)CC1
IC50 [12]: > 30 µM
